# Screening results: PubChem, Johns Hopkins Ion Channel Center
# Shown are actives, neighbours in structure and some others; about 3.5% of the full set was active somewhere.
# RGS4 pot = RGS4 potentiation or activation; AID 463111; 310,000 compounds, 0.92% hits; B-score at 10 µM; HEK293 M3R/inducible RGS4, carbachol calcium flux Fluo4; hits give low values;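 active = B-score of the integrated calcium signal more than 4 SD below the library mean, with starting fluorescence not abnormally high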;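 also: negative B-score means reduced calcium response which marks RGS4 activation or potentiation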
#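 test system = HEK293 cells with stable M3R and inducible RGS4 | schedule = recording 10 s baseline at 1 Hz, 100 s post-agonist | technique = Fluo4-AM (2 µM) calcium-flux fluorescence, kinetic read | measure = Agonist-evoked peak-minus-minimum fluorescence over baseline, integrated ratio, B score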
# MrgX1 ag = agonists of human MrgX1 receptor; MrgX1-HEK293 cells, Fluo-4 calcium fluorescence, agonist mode; hits give high values; AID 588627; 310,000 compounds, 0.44% hits; B-score at 10 µM; Q96LB2;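 active = calcium response B-score plate-corrected fluorescence ratio at least 3 library SD, with starting fluorescence B-score inside 5 SD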
# Target sequence (Q96LB2 whole entry, looked up): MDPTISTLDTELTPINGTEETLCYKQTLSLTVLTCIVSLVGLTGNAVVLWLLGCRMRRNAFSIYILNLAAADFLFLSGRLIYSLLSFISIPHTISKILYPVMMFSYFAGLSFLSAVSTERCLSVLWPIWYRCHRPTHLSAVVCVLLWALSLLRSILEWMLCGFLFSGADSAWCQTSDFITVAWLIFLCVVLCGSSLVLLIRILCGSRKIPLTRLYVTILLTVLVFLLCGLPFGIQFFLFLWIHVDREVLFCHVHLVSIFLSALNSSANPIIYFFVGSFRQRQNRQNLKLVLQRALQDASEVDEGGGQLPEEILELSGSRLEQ
#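 times = overnight plating, then 30 min 37 °C plus 30 min room-temperature dye loading | assay system = stable human MrgX1 HEK293 cell line | input = fifteen thousand cells per well | signal = kinetic calcium dye fluorescence, Fluo-4 NW | dosing = compound delivered in addition one of three | read-out = B-scored fluorescence response ratio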
# MrgX1 PAM = human MrgX1 positive allosteric modulation, primary screen | Q96LB2 | MrgX1-HEK293, Fluo-4 calcium flux, FDSS; hits give high values | B-score at 10 µM | 310,000 compounds, 0.63% hits | AID 588675;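 active = plate-corrected calcium response at least 3 library SD above typical, normal starting fluorescence, not activating the receptor alone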;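 also: compound read alongside a low EC10 to EC30 dose of BAM8-22 agonist; peak minus trough fluorescence over baseline measured at the second addition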
# MrgX1 antagonist = antagonists of human MrgX1 receptor; Q96LB2; MRGX1-HEK293 calcium flux, Fluo-4, BAM8-22 antagonism; hits give low values; B-score at 10 µM; 310,000 compounds, 1.3% hits; AID 588676;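 active = calcium-response B-score plate-corrected more than 3 library SD below zero, starting fluorescence within 5 deviations, no agonist response on first addition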;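 also: peak minus trough fluorescence over baseline after final BAM8-22 challenge near maximal dose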
# RGS4 inh = inhibitors of human RGS4 | B-score at 10 µM | AID 463165 | HEK293 M3R/RGS4 inducible, Fluo-4 calcium flux; hits give high values; triggered by carbachol at its EC20 | 310,000 compounds, 0.45% hits;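 active = B-score, a plate-corrected calcium signal, over three deviations above library mean, with baseline fluorescence within five deviations of library mean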;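 also: RGS4 expression induced by doxycycline in cells with stable M3 receptor; B-score is computed from the integrated fluorescence ratio over baseline after carbachol; higher B-score means a larger calcium signal and so more RGS4 inhibition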
# Target sequence (P49798 whole entry, looked up): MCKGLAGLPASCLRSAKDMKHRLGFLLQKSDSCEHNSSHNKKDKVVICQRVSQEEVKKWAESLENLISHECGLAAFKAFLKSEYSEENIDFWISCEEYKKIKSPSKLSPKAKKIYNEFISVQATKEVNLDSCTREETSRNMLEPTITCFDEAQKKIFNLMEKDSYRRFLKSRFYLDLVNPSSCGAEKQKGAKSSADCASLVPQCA
# RGS4 act valid = RGS4 activation, validation assay; shares compounds with RGS4 pot; HEK293 M3R/RGS4 inducible, carbachol calcium flux Fluo4; inhibition, % at 10 µM; 1,100 compounds, 89% hits; AID 602282;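 active = inhibition above 3 SD of the buffer control wells, cut at about 41% in these data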;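 also: signal is the integrated peak-minus-minimum Fluo4 fluorescence over baseline ratio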
# RGS4 act ctr = RGS4 activator counter-screen hit in non-induced cells | 1,100 compounds, 82% hits | AID 602283 | inhibition, % at 10 µM | shares compounds with RGS4 pot | HEK293 M3R non-induced RGS4, Fluo4 calcium flux; after carbachol challenge at its EC90;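 active = inhibition exceeding 3 SD of buffer-only control wells, cut at about 26% in these data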;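 also: percent drop in integrated peak-minus-baseline over baseline Fluo4 ratio after carbachol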
# Hits are given with their value; 0 = inactive; - = no result shown.
SMILES,RGS4 pot,MrgX1 ag,MrgX1 PAM,MrgX1 antagonist,RGS4 inh,RGS4 act valid,RGS4 act ctr
CCCn1c(SCC(=O)N2N=C3/C(=C/c4ccc(OC)cc4)CCCC3C2c2ccc(OC)cc2)n[nH]c1=O (stereo not given),0,0,0,-5.14,0,-,-
O=S(=O)(c1ccc(Br)s1)N1CCN(Cc2ccc3c(c2)OCO3)CC1,-9.34,0,0,0,0,89.5,85.8
CSc1nnc(C)c(=O)n1COC(=O)c1ccc([N+](=O)[O-])cc1,0,0,12,0,0,-,-
C/C(=C\C(=O)OCCCCCCCCC(=O)O)C[C@@H]1OC[C@H](C[C@@H]2O[C@H]2[C@@H](C)[C@H](C)O)[C@@H](O)[C@H]1O,0,0,0,0,0,-,-
Cc1ccccc1C(=O)NC1CCN(CC(=O)Nc2ccc(Br)cc2)CC1,0,0,0,0,0,-,-
COc1ccc2[nH]c(C(=O)N3CCC(Cc4ccccc4)CC3)cc2c1,0,0,0,0,0,-,-
CN1/C(=C/C=C(C#N)C#N)C(C)(C)c2ccccc21,-7.8,0,0,0,0,88,82
CN(CC(=O)Nc1ccc(Cl)cc1)C(=O)c1cc(-c2cccs2)nn1-c1ccccc1,-8.5,0,0,0,0,88,42
CC(C)(Oc1ccc(Cl)cc1)C(=O)NC1CCN(Cc2ccccc2)CC1,-7.03,0,0,0,0,-,-
CC(C)c1ccc(OCc2ccc(C(=O)N3CCCC3)o2)cc1,-12.2,0,0,0,0,83.0,83.8
COc1cccc(C2SCC(=O)N2c2ccc(C)cc2)c1OC (stereo not given),-8.89,0,0,0,0,92.0,85.8
CCN1C(=O)N[C@@H](c2ccco2)C(C(C)=O)=C1C,0,0,0,0,0,-,-
Cc1ccc(CN2CCN(/N=C/c3ccc(Cl)c([N+](=O)[O-])c3)CC2)cc1,0,0,0,0,0,-,-
Cc1cccc(C(=O)N[C@H](C(=O)Nc2nc(C)cs2)C(C)C)c1,0,0,0,0,0,-,-
CCc1ccccc1NC(=O)CNCC(=O)Nc1ccccc1CC,0,0,0,0,0,-,-
CCN(CC)C(=O)c1ccc(CS(=O)(=O)Cc2ccccc2)cc1,0,0,0,0,0,-,-
CCN(CC)c1ccc(-c2nc3cnccn3c2NC2CCCC2)cc1,-7.86,0,0,0,0,53.5,0
c1ccc(-c2cc(-c3nc4ccccc4[nH]3)c3ccccc3n2)cc1,-9.55,0,0,0,0,93.5,77.3
CCOC(=O)C1=C(COC(=O)/C=C/c2cc(OC)c(OC)c(OC)c2)NC(=O)NC1C (stereo not given),0,0,0,0,0,-,-
COc1ccc(S(=O)(=O)N2CCN(Cc3ccc4c(c3)OCO4)CC2)cc1,-11,0,0,0,0,62,84
CN(Cc1cccc(F)c1)C(=O)CNS(=O)(=O)c1ccc2ccccc2c1,0,0,0,0,0,-,-
O=C(c1cccc(S(=O)(=O)N2CCc3ccccc32)c1)N1CCN(c2ccccn2)CC1,0,0,0,0,0,-,-
CN(C)c1nc2ccc(OCCN3CCCCC3)cc2s1,-7.3,0,0,0,0,-,-
CCCc1nnc(SCC(=O)Nc2ccc(NC(C)=O)cc2)n1-n1cccc1,0,0,0,0,0,-,-
O=C(/C=C\Nc1ccc2c(c1)OCO2)c1ccc(Cl)s1,0,0,0,0,0,-,-
SMILES,RGS4 pot,MrgX1 ag,MrgX1 PAM,MrgX1 antagonist,RGS4 inh,RGS4 act valid,RGS4 act ctr
COc1ccc(N2C(=O)CSC2c2cccc(OC)c2OC)cc1 (stereo not given),-11.3,0,0,0,0,85.5,46.3
Cc1nc(N2CCN(Cc3ccccc3)CC2)nc2c1C(=O)CC(c1ccco1)C2 (stereo not given),-8.4,0,0,0,0,0,0
CC(=O)NC(Cc1ccc(F)cc1)C(=O)NC1CCN(C(=O)NCc2ccccc2)CC1 (stereo not given),0,0,0,0,0,-,-
O=C1CC(N2CCN(Cc3ccc(Cl)cc3)CC2)C(=O)N1CCc1ccccc1 (stereo not given),0,0,0,0,0,-,-
CC1CCCCN1CCCNC(=O)c1ccc2nc(N3CCCCC3)sc2c1 (stereo not given),0,0,0,0,0,-,-
CC(C)=CCc1c(O)ccc2c1OC(c1ccc(O)c(O)c1)CC2=O (stereo not given),-8.7,0,0,0,0,93.0,78.3
O=C(Nc1ccc(Cl)c(S(=O)(=O)N2CCOCC2)c1)c1ccc(OCC2CCCO2)cc1 (stereo not given),-10.8,0,0,-11.1,0,94.0,78.8
CCOc1ccccc1CNCc1ccc(F)cc1,0,0,0,0,0,-,-
N#CCC(=O)Nc1ccc(C(F)(F)F)cc1N1CCOCC1,0,0,0,0,0,-,-
CCC[C@@H](NS(=O)(=O)c1ccc(C)cc1)C(=O)Oc1ccc2c3c(c(=O)oc2c1)CCC3,-7.6,0,0,0,0,92,71
O=C(c1ccc(Cn2cc(Br)cn2)cc1)N1N=C(C(F)F)CC1(O)C(F)F (stereo not given),-7.9,0,0,0,0,-,-
COc1ccc(OC)c(/C=C/c2nc3ccccc3[nH]c2=O)c1,-7.7,0,0,0,0,60,44
CCOC(=O)COc1nc2c(c(-c3ccco3)c1C#N)CCc1ccccc1-2,-7.8,0,0,0,0,82,37
CSc1n[nH]c(NC(C)=O)n1,0,0,0,0,0,-,-
O=C(CCCSc1ccccc1)Nc1nc(-c2ccco2)c(-c2ccco2)s1,0,0,0,0,0,-,-
Cc1cc(=O)n(C(NC(=O)c2ccccc2)C(=O)c2ccccc2)cn1 (stereo not given),-9.2,0,0,0,0,0,0
O=C(Nc1ccc(N2CCN(C(=O)c3ccco3)CC2)c(Cl)c1)c1cc2ccccc2o1,-8.68,0,0,0,0,93.0,64.3
Cc1ccc(NS(=O)(=O)c2cccc(C(=O)NNC(=O)c3cccn3C)c2)c(C)c1,0,0,0,-6.68,0,-,-
COc1cc(OC)cc(C(=O)NCCc2ccc(OC)c(OC)c2)c1,0,0,0,0,0,-,-
c1ccc(Cn2c3ccccc3c3nnc(SCCN4CCCCC4)nc32)cc1,-11,0,0,0,0,93,90
CCOC(=O)C1CCN(C(=O)c2ccc(OCC(=O)Nc3cccc(C(F)(F)F)c3)c(OC)c2)CC1,0,0,0,0,0,-,-
Cc1cc(O)c(C(C[N+](=O)[O-])c2ccc(Cl)cc2Cl)c(=O)o1 (stereo not given),0,0,0,0,0,-,-
Cc1onc(-c2c(F)cccc2Cl)c1C(=O)N1C=CC(C(F)(F)F)=NCC1,0,0,0,0,0,-,-
CC1(C)Cc2c(C#N)c(N3CCOCC3)nc(-c3ccccc3)c2CO1,0,0,0,0,0,-,-
